According to ChEMBL document CHEMBL1926632, “Cytotoxic triterpenoid saponins from Lysimachia clethroides” (J Nat Prod, 2011):

How the values were obtained:
Assay type in all cases: functional, cell-based
[1] = tested on: A-375; test: Cytotoxicity against human A375 cells by MTT assay
Method in brief: (§1)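 MTT read-out following a previously published method. Cell origins: HT-29 colon cancer, HePG2 hepatoma, BGC-823 gastric cancer, A549 lung epithelial, A375 amelanotic melanoma, all human. Paclitaxel served as positive control in the same panel.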

[2] = tested on: BGC-823; test: Cytotoxicity against human BGC823 cells by MTT assay; method in brief: as §1
[3] = tested on: A549; test: Cytotoxicity against human A549 cells by MTT assay; method in brief: as §1
[4] = tested on: HT-29; test: Cytotoxicity against human HT-29 cells by MTT assay; method in brief: as §1
[5] = tested on: HepG2; test: Cytotoxicity against human HepG2 cells by MTT assay; method in brief: as §1

SMILES | IC50 [1] | IC50 [2] | IC50 [3] | IC50 [4] | IC50 [5]
C[C@@H]1O[C@@H](O[C@H]2[C@H](O[C@H]3CO[C@@H](O[C@H]4CC[C@]5(C)[C@H]6CC[C@]78OC[C@@]9(CCC(C)(C)C[C@H]97)C(=O)C[C@@]8(C)[C@]6(C)CC[C@H]5C4(C)C)[C@H](O[C@@H]4O[C@H](CO)[C@@H](O)[C@H](O)[C@H]4O)[C@H]3O)O[C@H](CO)[C@@H](O)[C@@H]2O)[C@H](O)[C@H](O)[C@H]1O [CLETHROIDOSIDE C] | 1.14 µM | 1.93 µM | 2.62 µM | 1.99 µM | 1.48 µM
CC1(C)CC[C@]23CO[C@@]4(CC[C@@H]5[C@@]6(C)CC[C@H](O[C@@H]7OC[C@H](O[C@@H]8O[C@H](CO)[C@@H](O)[C@H](O)[C@H]8O[C@@H]8OC[C@@H](O)[C@H](O)[C@H]8O)[C@H](O)[C@H]7O[C@@H]7O[C@H](CO)[C@@H](O)[C@H](O)[C@H]7O)C(C)(C)[C@@H]6CC[C@@]5(C)[C@]4(C)C[C@H]2O)[C@@H]3C1 [LYSIKOKIANOSIDE 1] | 1.94 µM | 1.75 µM | 1.91 µM | 1.96 µM | 1 µM
CC1(C)CC[C@]23CO[C@@]4(CC[C@@H]5[C@@]6(C)CC[C@H](O[C@@H]7OC[C@H](O[C@@H]8O[C@H](CO)[C@@H](O)[C@H](O)[C@H]8O[C@@H]8OC[C@@H](O)[C@H](O)[C@H]8O)[C@H](O)[C@H]7O[C@@H]7O[C@H](CO)[C@@H](O)[C@H](O)[C@H]7O)C(C)(C)[C@@H]6CC[C@@]5(C)[C@]4(C)CC2=O)[C@@H]3C1 [CLETHROIDOSIDE D] | 1.91 µM | 1.36 µM | 2.36 µM | 1.98 µM | 1.73 µM
C[C@@H]1O[C@@H](O[C@H]2[C@H](O[C@H]3CO[C@@H](O[C@H]4CC[C@]5(C)[C@H]6CC[C@]78OC[C@@]9(CCC(C)(C)C[C@H]97)[C@H](O)C[C@@]8(C)[C@]6(C)CC[C@H]5C4(C)C)[C@H](O[C@@H]4O[C@H](CO)[C@@H](O)[C@H](O)[C@H]4O)[C@H]3O)O[C@H](CO)[C@@H](O)[C@@H]2O)[C@H](O)[C@H](O)[C@H]1O | 2.13 µM | 2.07 µM | 1.95 µM | 1.96 µM | 0.99 µM
CC(=O)OC[C@H]1O[C@@H](O[C@H]2[C@H](O[C@H]3CC[C@]4(C)[C@H]5CC[C@]67OC[C@@]8(CCC(C)(C)C[C@H]86)[C@H](O)C[C@@]7(C)[C@]5(C)CC[C@H]4C3(C)C)OC[C@H](O[C@@H]3O[C@H](CO)[C@@H](O)[C@H](O)[C@H]3O[C@@H]3O[C@@H](C)[C@H](O)[C@@H](O)[C@H]3O)[C@@H]2O)[C@H](O)[C@@H](O)[C@@H]1O [CLETHROIDOSIDE E] | > 10 µM | 8.05 µM | > 10 µM | 1.4 µM | 6.26 µM
CC(=O)O[C@H]1C(=O)[C@@]2(C)[C@H]([C@H](OC(=O)c3ccccc3)[C@]3(O)C[C@H](OC(=O)[C@H](O)[C@@H](NC(=O)c4ccccc4)c4ccccc4)C(C)=C1C3(C)C)[C@]1(OC(C)=O)CO[C@@H]1C[C@@H]2O [PACLITAXEL] | 0.0049 µM | – | 0.0449 µM | 0.00394 µM | 0.0044 µM
CC(=O)O[C@H]1[C@H](OC(C)=O)[C@]23CO[C@@]4(CC[C@@H]5[C@@]6(C)CC[C@H](O[C@@H]7OC[C@H](O[C@@H]8O[C@H](CO)[C@@H](O)[C@H](O)[C@H]8O[C@@H]8OC[C@@H](O)[C@H](O)[C@H]8O)[C@H](O)[C@H]7O[C@@H]7O[C@H](CO)[C@@H](O)[C@H](O)[C@H]7O)C(C)(C)[C@@H]6CC[C@@]5(C)[C@]4(C)C[C@H]2O)[C@@H]3CC1(C)C [CLETHROIDOSIDE F] | 2.19 µM | 1.95 µM | 2.28 µM | 2.04 µM | 1.26 µM
CC1(C)[C@@H](O[C@@H]2OC[C@H](O[C@@H]3O[C@H](CO)[C@@H](O)[C@H](O)[C@H]3O)[C@H](O)[C@H]2O[C@@H]2O[C@H](CO)[C@@H](O)[C@H](O)[C@H]2O)CC[C@]2(C)[C@H]3CC[C@]45OC[C@@]6(CC[C@](C)(CO)C[C@H]64)[C@H](O)C[C@@]5(C)[C@]3(C)CC[C@@H]12 [ARDISIANOSIDE E] | 1.71 µM | 1.14 µM | 2.47 µM | 1.81 µM | 0.75 µM
